In ChEMBL document CHEMBL1138870, “In vitro and in vivo efficacy and in vitro metabolism of 1-phenyl-3-aryl-2-propen-1-ones against Plasmodium falciparum” (Bioorg Med Chem Lett, 2006):
Calls of active or inactive are those of the source. The calls are words filed in the database; no cut-off is given here.

Columns and labels:
[1] = tested on: Plasmodium falciparum; test: Resistance index, IC50 of Plasmodium falciparum W2/IC50 Plasmodium falciparum D6; format: ADME, organism-based; settings: in vitro
Procedure, shortened: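 Ratio of IC50 against P. falciparum W2 to IC50 against strain D6. Each IC50 comes from in vitro inhibition of [3H]hypoxanthine uptake by the parasites, with values from a single experiment.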

[2] = tested on: Plasmodium falciparum; test: Antimalarial activity against Plasmodium falciparum D6; format: functional, organism-based
Procedure, shortened: (§1)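 Cultured P. falciparum parasites were exposed to compound, and inhibition of [³H]hypoxanthine uptake was measured to give the IC50. Values come from a single experiment.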

[3] = tested on: Plasmodium falciparum; test: Antimalarial activity against Plasmodium falciparum W2; format: functional, organism-based; procedure, shortened: as §1
[4] = tested on: Mus musculus; test: Effect on survival of mice (Mus musculus) infected with Plasmodium berghei at 640 mg/kg, perorally; format: functional, organism-based; set-up: dose 640 mg/kg
Procedure, shortened: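 Mice were inoculated intraperitoneally on day 0 with 1.0 × 10⁶ P. berghei P-line-infected red cells. Compound was dissolved in DMSO, diluted with 0.5% hydroxyethylcellulose and 0.1% Tween, and given orally once daily on days 3–7 at 640 mg/kg/dose. Survival of five treated mice was compared with five untreated infected controls.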

Structure (SMILES)	Ratio IC50 [1]	IC50 [2] [µM]	IC50 [3] [µM]	Activity [4]
COc1ccc(C(=O)/C=C/c2ccnc3ccccc23)cc1	1.9	5.4	10	–
COc1ccc(OC)c(C(=O)/C=C/c2ccc3ccccc3c2)c1	0.91	5.5	5	–
COc1ccc(OC)c(C(=O)/C=C/c2cccc3ccccc23)c1	0.97	2.9	2.8	–
O=C(/C=C/c1cnc2ccccc2c1)c1cc(F)ccc1F	1.4	5.6	7.8	–
COc1ccc(C(=O)/C=C/c2cnc3ccccc3c2)c(F)c1	1.5	2.1	3.1	–
COc1ccc(C(=O)/C=C/c2cccc3ccccc23)cc1OC	0.96	5.2	5	–
O=C(/C=C/c1ccnc2ccccc12)c1ccc(F)c(F)c1	0.61	9.4	5.7	–
O=C(/C=C/c1ccc2ccccc2n1)c1ccc(F)cc1F	0.57	2.3	1.3	–
COc1ccc(OC)c(C(=O)/C=C/c2cnc3ccccc3c2)c1	1.4	2	2.7	–
COc1cc(F)ccc1C(=O)/C=C/c1cnc2ccccc2c1	1.4	1.1	1.5	–
COc1cccc(OC)c1C(=O)/C=C/c1cccc2ccccc12	0.97	3.2	3.1	–
COc1ccc(C(=O)/C=C/c2ccc3ccccc3c2)c(OC)c1	–	8.7	> 16	–
COc1ccc(C(=O)/C=C/c2cnc3ccccc3c2)c(OC)c1	0.7	4.8	3.3	–
O=C(/C=C/c1cnc2ccccc2c1)c1ccc(F)cc1F	1.2	5	6.2	–
COc1cc(OC)cc(C(=O)/C=C/c2cnc3ccccc3c2)c1	0.39	11	4.3	–
COc1ccc(C(=O)/C=C/c2ccc3ccccc3n2)cc1	–	4.7	> 17	–
COc1cc(C(=O)/C=C/c2ccc3ccccc3c2)cc(OC)c1OC	0.91	6.6	6	–
COc1ccc(C(=O)/C=C/c2cnc3ccccc3c2)cc1F	1.7	1.6	2.7	–
COc1ccc(C(=O)/C=C/c2ccc3ccccc3c2)cc1	–	> 17	> 17	–

Structure (SMILES)	Ratio IC50 [1]	IC50 [2] [µM]	IC50 [3] [µM]	Activity [4]
COc1ccc(C(=O)/C=C/c2ccc3ccccc3n2)c(OC)c1	0.6	2	1.2	–
COc1cccc(OC)c1C(=O)/C=C/c1cnc2ccccc2c1	0.53	2.2	1.1	–
COc1ccc(Cl)cc1C(=O)/C=C/c1cnc2ccccc2c1	0.62	0.95	0.59	–
O=C(/C=C/c1ccnc2ccccc12)c1cc(F)ccc1F	2.3	3.7	8.6	–
COc1ccc(F)cc1C(=O)/C=C/c1cnc2ccccc2c1	2.4	0.46	1.1	–
COc1ccc(C(=O)/C=C/c2cccc3ccccc23)c(OC)c1OC	1.3	4.3	5.8	–
O=C(/C=C/c1cnc2ccccc2c1)c1ccc(Cl)cc1Cl	0.8	7.9	6.3	–
O=C(/C=C/c1ccnc2ccccc12)c1ccc(Cl)cc1Cl	2.9	6.2	18	–
COc1ccc(C(=O)/C=C/c2ccc3ccccc3c2)cc1OC	0.79	9.8	7.7	–
CCN(CC)CCCC(C)Nc1ccnc2cc(Cl)ccc12 (stereo not drawn)	–	–	–	Active
COc1cc(OC)cc(C(=O)/C=C/c2cccc3ccccc23)c1	0.96	4.5	4.3	–
COc1ccc(C(=O)/C=C/c2ccnc3ccccc23)c(OC)c1	0.67	3	2	–
O=C(/C=C/c1ccnc2ccccc12)c1cc(Cl)ccc1Cl	1.2	0.19	0.23	inactive
COc1cc(C(=O)/C=C/c2cccc3ccccc23)cc(OC)c1OC	0.92	5.2	4.8	–
COc1ccc(C(=O)/C=C/c2cccc3ccccc23)c(OC)c1	0.94	4.9	4.6	–
COc1cccc(OC)c1C(=O)/C=C/c1ccc2ccccc2c1	0.97	3.4	3.3	–
O=C(/C=C/c1ccnc2ccccc12)c1ccc(Cl)c(Cl)c1	0.47	1.7	0.8	inactive
COc1ccc(C(=O)/C=C/c2ccc3ccccc3n2)cc1F	4.1	1.3	5.3	–
O=C(/C=C/c1cnc2ccccc2c1)c1ccc(Cl)c(Cl)c1	3.9	3.1	12	–

Structure (SMILES)	Ratio IC50 [1]	IC50 [2] [µM]	IC50 [3] [µM]	Activity [4]
COc1ccc(C(=O)/C=C/c2cccc3ccccc23)cc1	1.1	9.1	10	–
COc1ccc(C(=O)/C=C/c2cnc3ccccc3c2)cc1Cl	0.7	2.3	1.6	–
O=C(/C=C/c1cnc2ccccc2c1)c1ccc(F)c(F)c1	0.68	8.5	5.8	–
COc1ccc(C(=O)/C=C/c2ccnc3ccccc23)c(OC)c1OC	–	2.6	> 14	–
COc1cc(C(=O)/C=C/c2cnc3ccccc3c2)cc(OC)c1OC	0.67	21	14	–
COc1ccc(C(=O)/C=C/c2cnc3ccccc3c2)cc1	1.8	1.8	3.3	–
COc1ccc(F)cc1C(=O)/C=C/c1ccc2ccccc2n1	0.18	3.8	0.67	–
COc1ccc(F)cc1C(=O)/C=C/c1ccnc2ccccc12	0.8	5.1	4.1	–
COc1ccc(C(=O)/C=C/c2ccnc3ccccc23)cc1Cl	0.53	1.8	0.95	–
COc1cc(F)ccc1C(=O)/C=C/c1ccnc2ccccc12	1	6	6.2	–
COc1ccc(C(=O)/C=C/c2cnc3ccccc3c2)cc1OC	0.65	3.4	2.2	–
COc1ccc(C(=O)/C=C/c2ccc3ccccc3c2)c(OC)c1OC	–	> 14	> 14	–
COc1cc(OC)cc(C(=O)/C=C/c2ccc3ccccc3c2)c1	1.3	7.4	9.5	–
COc1ccc(C(=O)/C=C/c2ccc3ccccc3n2)c(OC)c1OC	1.1	2.9	3.3	–
COc1ccc(C(=O)/C=C/c2cnc3ccccc3c2)c(OC)c1OC	0.42	6.7	2.8	–
COc1ccc(OC)c(C(=O)/C=C/c2ccnc3ccccc23)c1	2.4	3	7.3	–
COc1ccc(C(=O)/C=C/c2ccnc3ccccc23)c(F)c1	1.9	2.4	4.5	–
COc1cccc(OC)c1C(=O)/C=C/c1ccnc2ccccc12	0.44	13	5.7	–
